Measured values: the array DNA melting data of Ke et al. (doi:10.1101/2024.01.08.574731)

Experiments:
[1] = folding enthalpy; higher = less favourable; fluorescence melt of hairpins on a sequencing array, two-state fit; settings: sodium 0.088 M
Method in brief: (§1)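 Folding enthalpy and melting temperature were estimated with bootstrapped two-state fits and combined across four replicates by inverse-variance weighting, with fitted temperatures raised by 9.35 °C to match UV melts. The data were Cy3 fluorescence of library hairpins, with annealed Cy3 and quencher oligos, on a sequenced MiSeq flow cell in 50 mM Na-HEPES pH 8.0, 25 mM NaCl, imaged in 2.5 °C steps up to 60 °C and normalised to pre-quench Cy3 and control constructs.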

[2] = melting temperature; fluorescence melt of hairpins on a sequencing array, two-state fit, raised by 9.35 °C to match UV melts; settings: sodium 0.088 M
Method in brief: as §1

| Sequence | folding enthalpy [1] [kcal/mol] | Tm [2] [°C] |
| --- | --- | --- |
| GTTTTAGGAAACTAAAGC (.(((((....))))).) | -15 | 31.5 |
| GTTTTCCGAAAGGAAAC (((.(((....)))))) | -13.6 | 47.8 |
| GTTTTCGGAAACGAAAAC (((((((....))))))) | -42.6 | 58.5 |
| GTTTTCGGAAACGAGAAC (((.(((....))).))) | -27.4 | 41.6 |
| GTTTTGCGAAAGCACAAC (((.(((....))).))) | -28.1 | 44.2 |
| GTTTTGGGAAACTAAGAC ((.((.(....).)).)) | -9.09 | 29 |
| GTTTTGGGAAACTAGAAC (((.(.(....).).))) | -7.83 | 23.7 |
| GTTTTTACGAAAGTAAAC (((..(((....)))))) | -17.1 | 29.9 |
| GTTTTTCGAAAGAAGAAC (((.(((....))).))) | -32.5 | 37.3 |
| GTTTTTGCGAAAGCAAAC (((..(((....)))))) | -11.9 | 35.2 |
| TAAGGGAAACCTTA (((((....))))) | -10.6 | 29.1 |
| TAATCGAAAGATTA (((((....))))) | -15.2 | 38.9 |
| TACACGAAAGTGTA (((((....))))) | -13.7 | 57.8 |
| TACGGGAAACCGTA (((((....))))) | -15.8 | 48.5 |
| TAGATGAAAATCTA (((((....))))) | -10.1 | 26.1 |
| TAGCTGAAAAGCTA (((((....))))) | -14.6 | 46.9 |
| TAGGAGAAATCCTA (((((....))))) | -8.63 | 25.9 |
| TAGGCGAAAGCCTA (((((....))))) | -12.2 | 65.5 |
| TAGTCGAAAGACTA (((((....))))) | -17.4 | 49.6 |
| TAGTTGAAAAACTA (((((....))))) | -11.8 | 27.4 |
| TATGCGAAAGCATA (((((....))))) | -13.6 | 60.1 |
| TATTCGAAAGAATA (((((....))))) | -14.3 | 36.7 |
| TCAACGAAAGTTGA (((((....))))) | -17.5 | 52 |
| TCCCAGAAATGGGA (((((....))))) | -15.9 | 43.8 |

| Sequence | folding enthalpy [1] [kcal/mol] | Tm [2] [°C] |
| --- | --- | --- |
| TCCTTGAAAAAGGA (((((....))))) | -11.1 | 35.1 |
| TCGAAGAAATTCGA (((((....))))) | -11.1 | 38.7 |
| TCGCTGAAAAGCGA (((((....))))) | -17.4 | 68.8 |
| TCGTAGAAATACGA (((((....))))) | -11.6 | 41.3 |
| TCTCGGAAACGAGA (((((....))))) | -19.6 | 47.9 |
| TCTGGGAAACCAGA (((((....))))) | -15 | 47.1 |
| TCTTCGAAAGAAGA (((((....))))) | -18.8 | 45.8 |
| TGAAAGAAATTTCA (((((....))))) | -5.86 | 26.4 |
| TGATCGAAAGATCA (((((....))))) | -21 | 51.3 |
| TGCGGGAAACCGCA (((((....))))) | -15.7 | 66.5 |
| TGCTCGAAAGAGCA (((((....))))) | -17.9 | 67.7 |
| TGGCAGAAATGCCA (((((....))))) | -23.3 | 54.2 |
| TGGGAGAAATCCCA (((((....))))) | -19.5 | 40.7 |
| TGGTAGAAATACCA (((((....))))) | -12.8 | 36.8 |
| TGTAAGAAATTACA (((((....))))) | -7.98 | 20.6 |
| TGTAGGAAACTACA (((((....))))) | -16.9 | 36.9 |
| TGTTGGAAACAACA (((((....))))) | -18.5 | 42.9 |
| TGTTTGAAAAAACA (((((....))))) | -8.4 | 29.3 |
| TTAGTGAAAACTAA (((((....))))) | -8.57 | 27.8 |
| TTATGGAAACATAA (((((....))))) | -8.55 | 22.8 |
| TTCCCGAAAGGGAA (((((....))))) | -24 | 56.1 |
| TTCCTGAAAAGGAA (((((....))))) | -15 | 39.9 |
| TTGTAGAAATACAA (((((....))))) | -6.32 | 24.9 |
| TTTCCGAAAGGAAA (((((....))))) | -19 | 49.3 |
